Tests used:
Assay type in all cases: functional
[1] = Antiproliferative activity against human […] cells after 48 hrs by SRB assay
How it was run: (§1)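 NCI 60-cell-line human tumour panel, secondary five-dose screen. Compounds tested at 100, 10, 1.0, 0.1 and 0.01 µM with 48 h continuous exposure. Cell growth was estimated by sulforhodamine B protein staining. GI50 is the concentration giving a 50% reduction in net protein increase relative to untreated control cells over the incubation. TGI and LC50 were also derived.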

[2] = tested on: A549; assay: Antiproliferative activity against human A549 cells after 48 hrs by SRB assay; conditions: A549, 48 h, read-out: LC50 (the source's name); how it was run: as §1
[3] = tested on: HCT-15; assay: Antiproliferative activity against human HCT15 cells after 48 hrs by SRB assay; conditions: HCT-15, 48 h; for CC50: read-out: LC50 (the source's name); how it was run: as §1
[4] = tested on: HT-29; assay: Antiproliferative activity against human HT-29 cells after 48 hrs by SRB assay; conditions: HT-29, 48 h, read-out: LC50 (the source's name); how it was run: as §1
[5] = tested on: SW-620; assay: Antiproliferative activity against human SW620 cells after 48 hrs by SRB assay; conditions: SW-620, 48 h; how it was run: as §1
[6] = tested on: SF-295; assay: Antiproliferative activity against human SF295 cells after 48 hrs by SRB assay; conditions: SF-295, 48 h; for CC50: read-out: LC50 (the source's name); how it was run: as §1
[7] = tested on: SF-539; assay: Antiproliferative activity against human SF539 cells after 48 hrs by SRB assay; conditions: SF-539, 48 h
How it was run: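 NCI 60-cell human tumour line panel. Continuous 48 h drug exposure at five concentrations (100, 10, 1.0, 0.1, 0.01 µM). Cell growth estimated by sulforhodamine B protein staining. GI50 = concentration giving 50% reduction in net protein increase versus control cells over the incubation. LC50 = molar concentration killing 50% of cells.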

[8] = tested on: LOX IMVI; assay: Antiproliferative activity against human LOXIMVI cells after 48 hrs by SRB assay; how it was run: as §1
[9] = tested on: IGROV-1; assay: Antiproliferative activity against human IGROV1 cells after 48 hrs by SRB assay; conditions: IGROV-1, 48 h; for CC50: read-out: LC50 (the source's name); how it was run: as §1
[10] = tested on: OVCAR-4; assay: Antiproliferative activity against human OVCAR4 cells after 48 hrs by SRB assay; conditions: OVCAR-4, 48 h, read-out: LC50 (the source's name); how it was run: as §1
[11] = tested on: OVCAR-8; assay: Antiproliferative activity against human OVCAR8 cells after 48 hrs by SRB assay; conditions: OVCAR-8, 48 h; for CC50: read-out: LC50 (the source's name); how it was run: as §1
[12] = tested on: DU-145; assay: Antiproliferative activity against human DU145 cells after 48 hrs by SRB assay; conditions: DU-145, 48 h, read-out: LC50 (the source's name); how it was run: as §1
[13] = tested on: PC-3; assay: Antiproliferative activity against human PC3 cells after 48 hrs by SRB assay; conditions: PC-3, 48 h; how it was run: as §1
[14] = tested on: MCF7; assay: Antiproliferative activity against human MCF7 cells after 48 hrs by SRB assay; conditions: MCF7, 48 h, read-out: LC50 (the source's name); how it was run: as §1
[15] = tested on: Hs-578T; assay: Antiproliferative activity against human Hs 578T cells after 48 hrs by SRB assay; conditions: read-out: LC50 (the source's name); how it was run: as §1
[16] = tested on: CCRF-CEM; assay: Antiproliferative activity against human CCRF-CEM cells after 48 hrs by SRB assay; conditions: read-out: LC50 (the source's name); how it was run: as §1
[17] = tested on: HL-60; assay: Antiproliferative activity against human HL-60(TB) cells after 48 hrs by SRB assay; conditions: HL-60, 48 h; how it was run: as §1
[18] = tested on: K562; assay: Antiproliferative activity against human K562 cells after 48 hrs by SRB assay; conditions: K562, 48 h; how it was run: as §1
[19] = tested on: MOLT-4; assay: Antiproliferative activity against human MOLT4 cells after 48 hrs by SRB assay; conditions: MOLT-4, 48 h; how it was run: as §1
[20] = tested on: HOP-62; assay: Antiproliferative activity against human HOP62 cells after 48 hrs by SRB assay; conditions: HOP-62, 48 h; how it was run: as §1
[21] = tested on: OVCAR-3; assay: Antiproliferative activity against human OVCAR-3 cells after 48 hrs by SRB assay; conditions: OVCAR-3, 48 h; how it was run: as §1
[22] = tested on: 786-0; assay: Antiproliferative activity against human 786-0 cells after 48 hrs by SRB assay; conditions: 786-0, 48 h; how it was run: as §1
[23] = read-out: LC50 (the source's name)

## COc1ccc(C2=NN(C(C)=O)C(c3cn(-c4ccccc4)nc3-c3ccc(Cl)cc3)C2)cc1 (centres undefined)
[1]
  GI50: 1.73 µM
  LC50 (50% lethal concentration): > 100 µM
[2]
  CC50: > 100 µM
[3]
  GI50: 3.09 µM
  CC50: > 100 µM
[4]
  CC50: > 100 µM
[5]
  GI50: 3.48 µM
[5]; [23]
  CC50: > 100 µM
[6]
  GI50: 2.48 µM
  CC50: > 100 µM
[7]
  GI50: 1.87 µM
[8]
  GI50: 1.66 µM
[9]
  CC50: > 100 µM
[10]
  CC50: > 100 µM
[11]
  CC50: > 100 µM
[12]
  CC50: > 100 µM
[13]
  GI50: 2.35 µM
[13]; [23]
  CC50: > 100 µM
[14]
  CC50: > 100 µM
[15]
  CC50: > 100 µM

## O=C(/C=C/c1cn(-c2ccccc2)nc1-c1ccc([N+](=O)[O-])cc1)c1ccc(Cl)cc1
[1]
  GI50: 1.86 µM
  LC50 (50% lethal concentration): > 100 µM
[16]
  CC50: > 100 µM
[17]
  GI50: > 100 µM
[17]; [23]
  CC50: > 100 µM
[18]
  GI50: 0.09 µM
[18]; [23]
  CC50: > 100 µM
[19]
  GI50: 0.87 µM
[19]; [23]
  CC50: > 100 µM
[20]
  GI50: 26 µM
[20]; [23]
  CC50: > 100 µM
[2]
  CC50: > 100 µM
[3]
  CC50: > 100 µM
[4]
  CC50: > 100 µM
[6]
  GI50: 2.32 µM
  CC50: 74.1 µM
[7]
  GI50: 3.95 µM
[7]; [23]
  CC50: > 100 µM
[8]; [23]
  CC50: > 100 µM
[9]
  GI50: 3.54 µM
  CC50: > 100 µM
[21]
  GI50: 1.96 µM
[21]; [23]
  CC50: > 100 µM
[11]
  GI50: 6.32 µM
  CC50: > 100 µM
[22]
  GI50: 3.94 µM
[22]; [23]
  CC50: > 100 µM
[12]
  CC50: > 100 µM
[14]
  CC50: > 100 µM
